Screens: PubChem, Johns Hopkins Ion Channel Center
TRPC4 inh = blocks the mouse TRPC4 cation channel; hit rate 0.39% among 300,000; B-score at 10 µM; HEK293 TRPC4beta/mu-opioid, DAMGO-evoked Fluo4 calcium flux; active compounds read low; AID 2247;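 active = B-score over 3 SD under the library average, no early fluorescence shift, positive overall ratio signal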
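Material: HEK293 cells with stable TRPC4beta plus mu-opioid receptor expression / Probe or stimulus: DAMGO in two steps, submaximal then maximal / Compound: single concentration per test compound / Technique: kinetic Fluo4 fluorescence imaging of calcium influx / Read-out: per-well B score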
TRPC6 inhibitor = mouse TRPC6 channel inhibition. Q61143. HEK293-TRPC6, membrane potential dye, ACh-evoked depolarization; active compounds read low. B-score at 10 µM. hit rate 1.1% among 310,000. AID 2553;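 active = B-score under library mean minus 3 SD, initial fluorescence not abnormally high, positive integrated signal ratio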;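 note: B-score derived from integrated fluorescence ratio over the kinetic read; more negative B-score means stronger inhibition of depolarization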
TRPC4 PAM = TRPC4 (mouse) allosteric potentiation; B-score at 10 µM; hit rate 0.42% among 310,000; HEK293 TRPC4beta/mu-opioid, DAMGO EC20, Fluo-4 Ca2+ flux; active compounds read high; AID 2227; Q9QUQ5;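 active = B-score of calcium response area above 5 SD of library B-scores, with initial fluorescence ratio within 5 SD of library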;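 note: B-score of integrated fluorescence ratio over time as area under calcium response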
TRPC4 agonist = opens the mouse TRPC4 cation channel | AID 2237 | hit rate 0.49% among 310,000 | HEK293 TRPC4beta/mu-opioid, Fluo4 calcium fluorescence; active compounds read high | Q9QUQ5 | B-score at 10 µM;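 active = B-score above 5 SD of library B-scores, and initial fluorescence ratio not above library mean plus 5 SD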;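 note: positive B-score marks a calcium rise read as TRPC4 activation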
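System: HEK293 cells stably co-expressing mouse TRPC4beta and mu-opioid receptor; Schedule: Fluo4 dye loading 45 min at room temperature, 110 s recording; Detection: Fluo4 fluorescence, kinetic; Evaluation: B-scored integrated calcium fluorescence ratio; Controls: buffer (low) and maximal DAMGO (high).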
TRPC6 activator = activates the mouse TRPC6 cation channel; Q61143; HEK293-TRPC6 membrane potential dye fluorescence; active compounds read high; B-score at 10 µM; hit rate 0.13% among 310,000; AID 2550;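 active = B-score of the integrated fluorescence ratio above library mean plus 3 SD, and starting fluorescence ratio within library mean plus 5 SD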;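 note: higher score means more depolarization so channel activation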
TRPC4 spec 2 = mouse TRPC4 off-target activity of TRPC6 inhibitors, second screen; shares compounds with TRPC6 inhibitor; HEK293 TRPC4/MOR, membrane potential dye fluorescence; channel activated by saturating DAMGO dose; inhibition, % at 10 µM; hit rate 42% among 920;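 active = compounds whose fluorescence signal differed from control wells by over 3 SD, either direction, in both duplicate plates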
TRPC4 spec = mouse TRPC4 off-target activity of TRPC6 inhibitors | shares compounds with TRPC6 inhibitor | HEK293 TRPC4/mu-opioid, membrane potential fluorescence | activity change, negative = inhibition, % at 10 µM | hit rate 61% among 920;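 active = rise or fall in signal beyond 3 SD of buffer-only wells in both replicate plates, either sign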;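 note: integrated kinetic ratio of fluorescence range over baseline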
HEK293 MPD ctr 2-1 = second counter-screen for TRPC6 inhibitors: parental HEK293 cells; shares compounds with TRPC6 inhibitor; parental HEK293 membrane potential dye fluorescence; maximal acetylcholine challenge after compound addition; signal change vs control, % at 10 µM; hit rate 31% among 920; AID 2779;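 active = membrane potential signal moving either way by over 3 SD of the maximum-effect control, in both duplicate plates, meaning non-specific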
HEK293 MPD ctr-1 = checks TRPC6 inhibitor effects in parental HEK293 cells | shares compounds with TRPC6 inhibitor | parental HEK293 membrane potential dye fluorescence | membrane potential signal change, % at 10 µM | hit rate 60% among 920 | AID 2780;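 active = membrane potential signal shifting up or down by more than 3 SD of buffer-only wells, on both duplicate plates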
HEK293 MPD ctr-2 = checks TRPC6 modulator effects in parental HEK293 cells; membrane potential dye fluorescence; shares compounds with TRPC6 inhibitor; membrane potential signal change, % at 10 µM; hit rate 51% among 2,400;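 active = membrane potential signal moves up or down beyond 5 SD from buffer-only wells, on both duplicate plates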
HEK293 MPD ctr 2-2 = parental HEK293 nonspecific activity of TRPC6 modulators, second screen | shares compounds with TRPC6 inhibitor | hit rate 14% among 2,400 | membrane potential dye fluorescence; after compound, maximal acetylcholine stimulation | AID 488926 | inhibition, % at 10 µM;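 active = membrane potential signal drops by more than 5 SD from the mean control signal, in both duplicate plates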;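 note: plate controls were acetylcholine ECmax control wells for no effect and buffer only wells for full effect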
TRPC4/MOR mod = mouse TRPC4 off-target activity of TRPC6 modulators; percent change from control (negative = decrease, positive = increase), % at 10 µM; shares compounds with TRPC6 inhibitor; hit rate 69% among 2,400; HEK293 TRPC4/mu-opioid, membrane potential fluorescence;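 active = membrane potential signal moved up or down beyond 5 SD of buffer control wells, in both duplicate plates, actives on both sides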;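 note: plate controls were assay buffer wells for no effect and DAMGO maximal-effect wells for full effect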
TRPC4/MOR inh 2 = second check of whether TRPC6 modulators also affect mouse TRPC4. HEK293 TRPC4/mu-opioid, membrane potential dye fluorescence; stimulated with maximal-effect DAMGO. AID 488928. hit rate 55% among 2,400. inhibition, % at 10 µM. shares compounds with TRPC6 inhibitor;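 active = drop in membrane potential signal beyond 5 SD of the control wells in both duplicate plates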;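 note: TRPC4 counter screen for TRPC6 hits run under conditions tuned for TRPC6 not TRPC4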
TRPC6 block conf = mouse TRPC6 inhibitor confirmation; shares compounds with TRPC6 inhibitor; HEK293-TRPC6, membrane potential dye, ACh-evoked depolarization; inhibition, % at 10 µM; hit rate 43% among 3,300; AID 488960;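 active = fluorescence ratio falls more than 5 SD below the full-stimulation control mean, in both duplicate runs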;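 note: integrated fluorescence ratio of peak minus minimum over baseline after agonist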
TRPC6 act confirm = confirmation of mouse TRPC6 activators; shares compounds with TRPC6 inhibitor; HEK293-TRPC6 membrane potential dye fluorescence, FDSS; activation, % at 10 µM; hit rate 11% among 2,800;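 active = ratio signal rise beyond 5 SD above unstimulated control wells' mean, seen in both duplicate runs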;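 note: plate controls were buffer EC0 wells for no effect and acetylcholine ECmax response for full effect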
* hit, by the source's call; i = inactive; · = no result shown. Hits are enriched below; roughly 2.3% of the tested compounds scored in any of these assays.

SMILES	TRPC4 inh	TRPC6 inhibitor	TRPC4 PAM	TRPC4 agonist	TRPC6 activator	HEK293 MPD ctr-2	HEK293 MPD ctr 2-2	TRPC4/MOR mod	TRPC4/MOR inh 2	TRPC6 block conf	TRPC6 act confirm	others
CN1CCCC1CCNc1ccc2sc3ccccc3c(=O)c2c1 (stereo not drawn)	i	-6.3*	i	75*	30*	794%*	i	148%*	67%*	i	318%*
c1ccc(-c2nc(NCCCn3ccnc3)c3ccccc3n2)cc1	i	-5.2*	i	i	i	-220%*	i	-50%*	72%*	61%*	i
Cc1c2c(n3c(nc4ccccc43)c1C#N)N(CCN(C)C)CC2	i	-11*	i	i	i	-324%*	95%*	-60%*	71%*	70%*	i
Fc1ccc(N2CCN(C3=Nc4cccc5cccc3c45)CC2)cc1	i	-8.8*	i	i	i	-80%*	i	-38%*	74%*	68%*	i
O=C(Nc1ccc(N2CCOCC2)cc1)c1ccc(Cl)nc1	i	i	i	i	i	·	·	·	·	·	·
Cc1ccccc1NC(=O)CSc1nc2ccccc2c(=O)n1CC1CCCO1 (stereo not drawn)	i	i	i	i	i	·	·	·	·	·	·
CCc1nccn1CCC(=O)N1CCCC(Nc2ccc(F)cc2)C1 (stereo not drawn)	i	-7.6*	i	i	i	i	i	12%*	i	i	·
COC(=O)c1ccc(N2CCc3ccccc32)c([N+](=O)[O-])c1	i	-5.3*	i	i	i	i	i	-16%*	40%*	i	i
CCOC(=O)c1ccc(NC(=S)NCc2ccco2)cc1	i	-9.3*	i	i	i	·	·	·	·	i	i	TRPC4 spec 2=i;TRPC4 spec=i;HEK293 MPD ctr 2-1=i;HEK293 MPD ctr-1=i
CN(C)CC#CCC(O)(c1ccccc1)C1CCCCC1 (stereo not drawn)	i	-6.5*	i	i	i	i	105%*	20%*	36%*	78%*	i
O=C(NC1CCCc2c1cnn2-c1ccc(F)cc1F)c1csnn1 (stereo not drawn)	i	i	i	i	i	·	·	·	·	·	·
O=S(=O)(O)c1ccc(N2N=C(c3ccccc3)CC2c2ccccc2)cc1 (stereo not drawn)	i	i	i	i	i	·	·	·	·	·	·
O=Cc1coc2ccc3ccccc3c2c1=O	i	i	i	i	i	·	·	·	·	·	·
Cc1ccc(O)c(C(=O)c2cc(C#N)c(=O)n(-c3nccs3)c2)c1	i	i	i	i	31*	435%*	i	164%*	58%*	i	86%*
CCn1c2ccc(C)cc2c2nnc(NN)nc21	i	i	i	i	i	·	·	·	·	·	·
COc1ccc(-c2cc(C(=O)NCc3ccco3)c3ccccc3n2)cc1OC	i	i	i	i	i	·	·	·	·	·	·
COc1ccc(C(C(=O)NCC2CCCO2)N(Cc2cccs2)C(=O)c2snc(C(N)=O)c2N)cc1 (stereo not drawn)	i	i	i	i	i	·	·	·	·	·	·
CCOC(=O)c1ccc(COC(=O)c2ccc3c(c2)-c2ccccc2C3=O)cc1	i	i	i	i	i	·	·	·	·	·	·
CCOC(=O)N1CCN(CC(O)COc2c(C)cccc2C)CC1 (stereo not drawn)	i	i	i	i	i	·	·	·	·	·	·
COc1ccc(-c2nn(-c3ccccc3)cc2CNC(C)Cn2cncn2)c(F)c1 (stereo not drawn)	i	i	i	i	i	·	·	·	·	·	·
Cc1ccc(NC(=O)COC(=O)CSC(=S)N2CCOCC2)cc1	i	i	i	i	i	·	·	·	·	·	·
CCN(CC)CCCOC(=O)C(c1ccccc1)c1ccccc1	i	-7.2*	i	i	i	·	·	·	·	61%*	·	TRPC4 spec 2=i;TRPC4 spec=9.6%*;HEK293 MPD ctr 2-1=i;HEK293 MPD ctr-1=12%*
Cc1nn(CC(=O)O)c(C)c1Cl	i	-11*	i	i	i	i	i	i	i	i	i
Cc1cccc(CNc2ncc(-c3cccc([N+](=O)[O-])c3)n2C)c1	i	-5.9*	i	i	i	-74%*	i	-26%*	57%*	i	i
COc1cc(-c2nc3ccc(C)cn3c2Nc2ccc3c(c2)OCCO3)ccc1O	i	-8.4*	i	i	i	·	·	·	·	i	i	TRPC4 spec 2=54%*;TRPC4 spec=-11%*;HEK293 MPD ctr 2-1=i;HEK293 MPD ctr-1=-322%*
SMILES	TRPC4 inh	TRPC6 inhibitor	TRPC4 PAM	TRPC4 agonist	TRPC6 activator	HEK293 MPD ctr-2	HEK293 MPD ctr 2-2	TRPC4/MOR mod	TRPC4/MOR inh 2	TRPC6 block conf	TRPC6 act confirm	others
Cc1c(CCOC(=O)CC23CC4CC(CC(C4)C2)C3)sc[n+]1Cc1ccccc1	-6*	-5.3*	i	i	i	i	i	i	40%*	56%*	i
O=C(CN1CCN(Cc2ccc(Cl)cc2)C1=O)NCCCN1CCOCC1	i	i	i	i	i	·	·	·	·	·	·
COc1ccccc1-n1cc(CN2CCN(C3CCCC3)C(CCO)C2)cn1 (stereo not drawn)	i	-5.2*	i	i	i	i	i	10%*	i	36%*	·
COc1cccc(CC2(CO)CCCN(Cc3ccc(-c4ccco4)cc3)C2)c1 (stereo not drawn)	i	i	i	i	i	·	·	·	·	·	·
c1csc(COc2ccccc2CNC2CCCCC2)c1	-10*	-11*	i	i	13*	514%*	120%*	109%*	90%*	111%*	163%*
CCCCCCC(=O)Nc1c2c(nc3ccccc13)N(C)CC2	i	i	i	i	i	·	·	·	·	·	·
